These results are taken from article PMC6099197 (Clinical Pharmacology and Therapeutics, 2017).

Data set [1] can be described thus: In vitro solubility in aqueous buffered solutions and biorelevant media. The format is physicochemical. The note with it: for solubility at 24 h: thermodynamic from solid. In outline: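 Crystalline succinate salt of test compound (~763 mg, ~600 mg free-form equivalent) added to 250 mL of 50 mM aqueous buffer (HCl/KCl pH 2.0, acetate pH 4.5, phosphate pH 6.8 or 7.5) or FaSSIF v1 (pH 6.5, 3 mM taurocholate, 0.75 mM lecithin) or FeSSIF v1 (pH 5.0, 15 mM bile salt). Held at 37 ± 1°C with magnetic stirring. Liquid separated at 24 h and assayed by HPLC. Top tested level 2.4 mg/mL; triplicate, mean reported.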

The nature of data set [2]: pKa. Type of data set: physicochemical.
A short description of data set [3]: Food effect study A2103, single-dose PK in healthy volunteers. Type of data set: in vivo, human. The note with it: single 600 mg dose.

Turning to `CN(C)C(=O)c1cc2cnc(Nc3ccc(N4CCNCC4)cn3)nc2n1C1CCCC1` [Ribociclib], in data set [1] (acidic media), the solubility was at most 200000 µg/mL. For the same compound, the solubility at 24 h in data set [1] (aqueous buffered solution, 37 °C, pH 2, aqueous buffer) was above 2400 µg/mL; in data set [1] (biorelevant medium FaSSIF v1, 37 °C, pH 6.5, fassif) it was above 2400 µg/mL; in data set [1] (biorelevant medium FeSSIF v1, 37 °C, pH 5, fessif), above 2200 µg/mL. The pKa in data set [2] (pKa1 (base)) turned out to be 8.6; in data set [2] (pKa2 (base)), 5.5. Moreover, in data set [3] (both, human, plasma, oral, 600 mg, T1/2, Geo-mean (CV% Geo-mean), fed state (high-fat, high-calorie meal)), the half-life is 33.6 h. Further, the “Tmax fed minus fasted, difference of the medians (90% CI)” value in data set [3] is 1 (–2, 8) h.
